PMC7033594 (iScience, 2020)
Each block holds one molecule with its values, some of them ahead of it.

Tests used:
full-length AtTSPO [1] = target: T1, full-length AtTSPO (Arabidopsis thaliana, UniProt O82245); assay: Protein-lipid overlay; assay type: binding
T1 sequence (O82245 1-196): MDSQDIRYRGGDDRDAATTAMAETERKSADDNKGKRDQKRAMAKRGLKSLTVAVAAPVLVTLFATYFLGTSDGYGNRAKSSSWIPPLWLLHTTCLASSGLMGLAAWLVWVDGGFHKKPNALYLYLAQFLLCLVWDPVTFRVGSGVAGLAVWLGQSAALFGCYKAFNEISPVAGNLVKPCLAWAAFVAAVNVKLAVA
Outline: (§1)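 Lipids were spotted on nitrocellulose and air-dried 1 h: PA from CHCl3, and PI3P, PI4P and PI(4,5)P2 from 2% DDM. Commercial PIP strips were also used. Membranes were blocked in 3% BSA in TBS-Tween, incubated with purified protein in blocking buffer for 3 h at room temperature, then probed with primary and HRP secondary antibodies and developed by ECL.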

full-length AtTSPO [2] = target: T1, full-length AtTSPO; assay: Microscale thermophoresis, phosphatidic acid titrated against full-length AtTSPO; assay type: binding; conditions: protein labeled with NT-647-NHS, non-linear fitting
Outline: (§2)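 Microscale thermophoresis was run on a Monolith NT115. Lysine residues of yeast-derived full-length protein or bacterially expressed N-terminal peptide were labelled with NT-647-NHS. Labelled protein was titrated against a PA concentration gradient in 50 mM Tris pH 8.0, 200 mM NaCl, 10% glycerol, 2% DDM and protease inhibitors. LED power was 100%. Kd came from non-linear fitting of normalised fluorescence.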

[3] = target: T2, N-terminal peptide (AtTSPO^Nter) (Arabidopsis thaliana, UniProt O82245); assay type: binding; conditions: thermophoresis; peptide labeled with NT-647-NHS; non-linear fitting
T2 sequence (O82245 1-49): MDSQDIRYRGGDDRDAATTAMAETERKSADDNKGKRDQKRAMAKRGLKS
Outline: as §2

AtTSPO^ΔN [4] = target: T3, AtTSPO^ΔN (Arabidopsis thaliana, UniProt O82245); assay: Membrane-spotted PA gradient / PA pull-down with AtTSPO^ΔN; assay type: binding; conditions: membrane-spotted gradient of PA
T3 sequence (O82245 42-196): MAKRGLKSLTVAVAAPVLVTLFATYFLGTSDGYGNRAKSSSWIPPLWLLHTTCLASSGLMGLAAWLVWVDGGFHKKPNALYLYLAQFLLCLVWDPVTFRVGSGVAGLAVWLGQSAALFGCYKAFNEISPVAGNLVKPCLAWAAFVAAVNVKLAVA
Outline: as §1

PLC activity = PLC activity in seedlings after ABA treatment; assay type: in vivo, Arabidopsis; conditions: 50 μM ABA for 24 h
Outline: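 Ten-day-old seedlings grown on MS agar were incubated 24 h in the dark in liquid half-strength MS with or without 50 µM ABA. PLC activity in seedling extracts was measured in triplicate with the EnzCheck direct PLC kit. Fluorescence was normalised to the kit's Bacillus cereus PC-PLC. Groups were compared by one-way ANOVA with Tukey's test.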

[5] = test system: PI(4,5)P2 biosensor in Arabidopsis suspension cells; assay: PI; assay type: cell-based; conditions: 50 µM ABA for 24h
AtTSPO^Nter [6] = target: T4, AtTSPO^Nter (Arabidopsis thaliana, UniProt O82245); assay: Protein-lipid overlay with purified AtTSPO N-terminal peptide; assay type: binding
T4 sequence (O82245 1-49): T2 sequence (O82245 1-49)
Outline: as §1

mTSPO = mTSPO (Mus musculus, UniProt P50637); assay: Protein-lipid overlay with purified mouse TSPO; assay type: binding
mTSPO, sequence (P50637 whole entry): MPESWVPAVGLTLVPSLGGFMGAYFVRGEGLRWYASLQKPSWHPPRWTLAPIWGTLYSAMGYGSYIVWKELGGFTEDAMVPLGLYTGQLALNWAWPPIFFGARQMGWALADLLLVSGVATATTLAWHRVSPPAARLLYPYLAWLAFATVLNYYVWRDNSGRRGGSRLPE
Outline: as §1

full-length AtTSPO [7] = target: T1, full-length AtTSPO; assay: Microscale thermophoresis, PI; assay type: binding
Outline: (§3)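 Microscale thermophoresis used His-tag labelling with RED-tris-NTA. Full-length or N-terminally truncated 10His protein from yeast was titrated against a PI(4,5)P2 concentration gradient in 50 mM Tris pH 8.0, 200 mM NaCl, 10% glycerol, 2% DDM and protease inhibitors. Laser power was 10, 20 or 40%. Values are mean ± SD of three experiments, with Kd from non-linear regression.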

AtTSPO^ΔN [8] = target: T3, AtTSPO^ΔN; assay: Microscale thermophoresis, PI; assay type: binding; conditions: RED-tris-NTA label
Outline: as §3

AtTSPO^Nter [9] = target: T4, AtTSPO^Nter; assay: NMR 1H-15N HSQC titration of AtTSPO^Nter with lipids; assay type: binding
[10] = target: T5, AtTSPO-PIP2;7 interaction (Arabidopsis thaliana, UniProt O82245); assay: Microscale thermophoresis of YFP-PIP2; assay type: binding; conditions: 50 μM lipid in trans
T5 sequence (O82245 1-196): T1 sequence (O82245 1-196)
T5 sequence (P93004 1-280 partner): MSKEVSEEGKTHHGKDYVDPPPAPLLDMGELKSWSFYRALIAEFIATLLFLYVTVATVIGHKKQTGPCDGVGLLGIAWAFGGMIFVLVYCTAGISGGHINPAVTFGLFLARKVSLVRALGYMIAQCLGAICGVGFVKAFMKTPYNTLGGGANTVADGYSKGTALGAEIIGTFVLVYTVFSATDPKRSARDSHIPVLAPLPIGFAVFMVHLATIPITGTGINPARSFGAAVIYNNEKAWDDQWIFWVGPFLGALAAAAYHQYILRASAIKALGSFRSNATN
Outline: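 The aquaporin (mVenus-tagged YFP-PIP2;7) was a DDM-solubilised microsomal fraction from transgenic Arabidopsis seedlings. It was titrated against a range of AtTSPO concentrations, with 50 µM PI(4,5)P2, phosphatidylcholine, or no lipid added. Buffer was 50 mM Tris pH 8.0, 200 mM NaCl, 10% glycerol, 2% DDM. YFP was read through the green filter. Normalised data from three experiments (mean ± SD) were fitted by non-linear regression.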

Molecule: phosphatidylserine [PS]
- binding to purified full-length AtTSPO (full-length AtTSPO [1]): bound

Molecule: phosphatidic acid [PA]
- Kd (full-length AtTSPO [2]): 2100 µM
- Kd [3]: 3300 µM
- binding to purified full-length AtTSPO (full-length AtTSPO [1]): bound
- binding to AtTSPO^ΔN (AtTSPO^ΔN [4]): could not bind

Molecule: CC1=CC(=O)CC(C)(C)[C@@]1(O)/C=C/C(C)=C\C(=O)O [ABA, abscisic acid]
- effect on PLC activity (PLC activity; KO TSPO seedlings): no effect
- increase of PLC activity (PLC activity; OE TSPO seedlings): ~4 fold
- enhancement of PLC activity compared with untreated samples (PLC activity; WT seedlings): ~20%
- effect on PLC activity (PLC activity; seedlings overexpressing N-terminally truncated AtTSPO): no effect
- distribution of the PI(4,5)P2 biosensor [5]: partial redistribution of the PI(4,5)P2 biosensor from the PM to the cytosol

Molecule: PI3P
- binding to purified full-length AtTSPO (full-length AtTSPO [1]): could bind
- binding to N-terminal peptide of AtTSPO (AtTSPO^Nter [6]): could bind
- binding to mTSPO (mTSPO): bind

Molecule: phosphatidylcholine [PC]
- AtTSPO and Venus-PIP2;7 interaction [10]: no interaction

The next lines start with results.

- binding to purified full-length AtTSPO (full-length AtTSPO [1]): bound all tested PIs except PI(3,4)P2
Molecule: PI(3,4)P2

- Kd (full-length AtTSPO [7]): 2300 ± 700 µM
- binding to AtTSPO^ΔN (AtTSPO^ΔN [8]): no binding was observed
- Kd (AtTSPO^Nter [9]): ~150 µM
- binding to purified full-length AtTSPO (full-length AtTSPO [1]): could bind
- binding to N-terminal peptide of AtTSPO (AtTSPO^Nter [6]): could bind
- binding to mTSPO (mTSPO): did not bind
Molecule: CCCCCCCC/C=C\CCCCCCCC(=O)OC[C@H](COP(=O)(O)O[C@@H]1[C@H](O)[C@H](O)[C@@H](OP(=O)(O)O)[C@H](OP(=O)(O)O)[C@H]1O)OC(=O)CCCCCCC/C=C\CCCCCCCC [PI(4,5)P2, 1,2-dioleoyl-sn-glycero-3-phospho-(1’-myo-inositol-4’,5’-bisphosphate)]
- AtTSPO and Venus-PIP2;7 interaction [10]: clearly indicating a protein-protein interaction

- binding to purified full-length AtTSPO (full-length AtTSPO [1]): could bind
- binding to N-terminal peptide of AtTSPO (AtTSPO^Nter [6]): could bind
Molecule: PI4P

- binding to purified full-length AtTSPO (full-length AtTSPO [1]): could bind
- binding to N-terminal peptide of AtTSPO (AtTSPO^Nter [6]): could bind
Molecule: PI5P
